{"source": "ChEMBL document CHEMBL4145521", "about": "“Regioselective synthesis of 3,4-diaryl-5-unsubstituted isoxazoles, analogues of natural cytostatic combretastatin A4” (Eur J Med Chem, 2018)", "format_in_all_cases": "functional", "key": {"MOLT-4": {"test_system": "MOLT-4", "experiment": "Cytotoxicity against human MOLT4 cells assessed as cell growth at 10 uM incubated for 48 hrs by sulforhodamine B assay relative to control", "conditions": "MOLT-4, 48 h, read-out: Activity"}, "OVCAR-4": {"test_system": "OVCAR-4", "experiment": "Cytotoxicity against human OVCAR4 cells assessed as cell growth at 10 uM incubated for 48 hrs by sulforhodamine B assay relative to control", "conditions": "OVCAR-4, 48 h, read-out: Activity"}, "A549": {"test_system": "A549", "experiment": "Cytotoxicity against human A549/ATCC cells assessed as cell growth at 0.01 uM incubated for 48 hrs by sulforhodamine B assay relative to control", "conditions": "A549, 48 h, read-out: Activity"}, "HOP-92": {"test_system": "HOP-92", "experiment": "Cytotoxicity against human HOP92 cells assessed as cell growth at 1 uM incubated for 48 hrs by sulforhodamine B assay relative to control", "conditions": "HOP-92, 48 h, read-out: Activity"}, "Hs-578T": {"test_system": "Hs-578T", "experiment": "Cytotoxicity against human Hs 578T cells incubated for 48 hrs by sulforhodamine B assay"}, "UACC-62": {"test_system": "UACC-62", "experiment": "Cytotoxicity against human UACC62 cells assessed as cell growth at 1 uM incubated for 48 hrs by sulforhodamine B assay relative to control", "conditions": "UACC-62, 48 h, read-out: Activity"}, "SK-MEL-2": {"test_system": "SK-MEL-2", "experiment": "Cytotoxicity against human SK-MEL-2 cells assessed as cell growth at 100 uM incubated for 48 hrs by sulforhodamine B assay relative to control", "conditions": "SK-MEL-2, 48 h, read-out: Activity"}, "IGROV-1 [1]": {"test_system": "IGROV-1", "experiment": "Cytotoxicity against human IGROV1 cells assessed as cell growth at 0.1 uM incubated for 48 hrs by sulforhodamine B assay relative to control", "conditions": "IGROV-1, 48 h, read-out: Activity"}, "OVCAR-5 [2]": {"test_system": "OVCAR-5", "experiment": "Cytotoxicity against human OVCAR5 cells assessed as cell growth at 10 uM incubated for 48 hrs by sulforhodamine B assay relative to control", "conditions": "OVCAR-5, 48 h, read-out: Activity"}, "CCRF-CEM": {"test_system": "CCRF-CEM", "experiment": "Cytotoxicity against human CCRF-CEM cells assessed as cell growth at 1 uM incubated for 48 hrs by sulforhodamine B assay relative to control", "conditions": "read-out: Activity"}, "HT-29": {"test_system": "HT-29", "experiment": "Cytotoxicity against human HT-29 cells assessed as cell growth at 100 uM incubated for 48 hrs by sulforhodamine B assay relative to control", "conditions": "HT-29, 48 h, read-out: Activity"}, "EKVX": {"test_system": "EKVX", "experiment": "Cytotoxicity against human EKVX cells assessed as cell growth at 10 uM incubated for 48 hrs by sulforhodamine B assay relative to control", "conditions": "read-out: Activity"}, "HCC 2998": {"test_system": "HCC 2998", "experiment": "Cytotoxicity against human HCC2998 cells assessed as cell growth at 0.01 uM incubated for 48 hrs by sulforhodamine B assay relative to control", "conditions": "HCC 2998, 48 h, read-out: Activity"}, "A498": {"test_system": "A498", "experiment": "Cytotoxicity against human A498 cells assessed as cell growth at 10 uM incubated for 48 hrs by sulforhodamine B assay relative to control", "conditions": "A498, 48 h, read-out: Activity"}, "DU-145": {"test_system": "DU-145", "experiment": "Cytotoxicity against human DU145 cells assessed as cell growth at 100 uM incubated for 48 hrs by sulforhodamine B assay relative to control", "conditions": "DU-145, 48 h, read-out: Activity"}, "CAKI-1": {"test_system": "CAKI-1", "experiment": "Cytotoxicity against human Caki1 cells assessed as cell growth at 0.01 uM incubated for 48 hrs by sulforhodamine B assay relative to control", "conditions": "CAKI-1, 48 h, read-out: Activity"}, "MDA-MB-231": {"test_system": "MDA-MB-231", "experiment": "Cytotoxicity against human MDA-MB-231 cells assessed as cell growth at 0.1 uM incubated for 48 hrs by sulforhodamine B assay relative to control", "conditions": "MDA-MB-231, 48 h, read-out: Activity"}, "RXF 393": {"test_system": "RXF 393", "experiment": "Cytotoxicity against human RXF393 cells assessed as cell growth at 0.01 uM incubated for 48 hrs by sulforhodamine B assay relative to control", "conditions": "RXF 393, 48 h, read-out: Activity"}, "U-251": {"test_system": "U-251", "experiment": "Cytotoxicity against human U251 cells assessed as cell growth at 0.01 uM incubated for 48 hrs by sulforhodamine B assay relative to control", "conditions": "U-251, 48 h, read-out: Activity"}, "SF-539": {"test_system": "SF-539", "experiment": "Cytotoxicity against human SF539 cells assessed as cell growth at 100 uM incubated for 48 hrs by sulforhodamine B assay relative to control", "conditions": "SF-539, 48 h, read-out: Activity"}, "SF-295": {"test_system": "SF-295", "experiment": "Cytotoxicity against human SF295 cells assessed as cell growth at 100 uM incubated for 48 hrs by sulforhodamine B assay relative to control", "conditions": "SF-295, 48 h, read-out: Activity"}, "KM12": {"test_system": "KM12", "experiment": "Cytotoxicity against human KM12 cells assessed as cell growth at 1 uM incubated for 48 hrs by sulforhodamine B assay relative to control", "conditions": "KM12, 48 h, read-out: Activity"}, "NCI-H522": {"test_system": "NCI-H522", "experiment": "Cytotoxicity against human NCI-H522 cells assessed as cell growth at 0.1 uM incubated for 48 hrs by sulforhodamine B assay relative to control", "conditions": "NCI-H522, 48 h, read-out: Activity"}, "K562": {"test_system": "K562", "experiment": "Cytotoxicity against human K562 cells assessed as cell growth at 100 uM incubated for 48 hrs by sulforhodamine B assay relative to control", "conditions": "K562, 48 h, read-out: Activity"}, "Paracentrotus lividus": {"test_system": "Paracentrotus lividus", "experiment": "Antimitotic activity against Paracentrotus lividus embryo assessed as cleavage alteration measured at 2.5 hrs post fertilization by light microscopy", "summary_of_the_method": "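Sea urchin eggs were fertilized with diluted sperm and cultured at room temperature in filtered seawater with paddle agitation (60 rpm), at up to 2000 embryos/mL. The effective threshold concentration causing cleavage alteration, death before hatching or full mitotic arrest was scored in duplicate.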"}, "786-0": {"test_system": "786-0", "experiment": "Cytotoxicity against human 786-0 cells incubated for 48 hrs by sulforhodamine B assay", "conditions": "786-0, 48 h"}, "OVCAR-5 [3]": {"test_system": "OVCAR-5", "experiment": "Cytotoxicity against human OVCAR5 cells assessed as cell growth at 100 uM incubated for 48 hrs by sulforhodamine B assay relative to control", "conditions": "OVCAR-5, 48 h, read-out: Activity"}, "SK-OV-3": {"test_system": "SK-OV-3", "experiment": "Cytotoxicity against human SKOV3 cells assessed as cell growth at 0.01 uM incubated for 48 hrs by sulforhodamine B assay relative to control", "conditions": "SK-OV-3, 48 h, read-out: Activity"}, "SNB-75": {"test_system": "SNB-75", "experiment": "Cytotoxicity against human SNB75 cells assessed as cell growth at 0.01 uM incubated for 48 hrs by sulforhodamine B assay relative to control", "conditions": "SNB-75, 48 h, read-out: Activity"}, "TK-10": {"test_system": "TK-10", "experiment": "Cytotoxicity against human TK10 cells assessed as cell growth at 1 uM incubated for 48 hrs by sulforhodamine B assay relative to control", "conditions": "TK-10, 48 h, read-out: Activity"}, "IGROV-1 [4]": {"test_system": "IGROV-1", "experiment": "Cytotoxicity against human IGROV1 cells assessed as cell growth at 10 uM incubated for 48 hrs by sulforhodamine B assay relative to control", "conditions": "IGROV-1, 48 h, read-out: Activity"}, "HOP-62": {"test_system": "HOP-62", "experiment": "Cytotoxicity against human HOP62 cells assessed as cell growth at 1 uM incubated for 48 hrs by sulforhodamine B assay relative to control", "conditions": "HOP-62, 48 h, read-out: Activity"}}, "data": [{"smiles": "COc1ccc(-c2nocc2-c2cc(OC)c(OC)c(OC)c2)cc1", "values": [{"measurement": "growth at 10 µM", "setting": "MOLT-4", "result": 26, "unit": "%"}, {"measurement": "growth at 10 µM", "setting": "OVCAR-4", "result": 32, "unit": "%"}, {"measurement": "growth at 0.01 µM", "setting": "A549", "result": 100, "unit": "%"}, {"measurement": "growth at 1 µM", "setting": "HOP-92", "result": 46, "unit": "%"}, {"measurement": "GI50", "setting": "Hs-578T; read-out: GI50", "result": 0.396, "unit": "µM"}, {"measurement": "CC50", "setting": "Hs-578T; read-out: LC50 (the source's name)", "result": "> 100", "unit": "µM"}, {"measurement": "TGI", "setting": "Hs-578T; read-out: TGI", "result": "> 100", "unit": "µM"}, {"measurement": "GI50", "setting": "Hs-578T; read-out: pGI50 (converted)", "result": 0.398, "unit": "µM"}, {"measurement": "CC50", "setting": "Hs-578T; read-out: pLC50 (the source's name) (converted)", "result": "> 100", "unit": "µM"}, {"measurement": "TGI", "setting": "Hs-578T; read-out: pTGI", "result": "> 100", "unit": "µM"}, {"measurement": "growth at 1 µM", "setting": "UACC-62", "result": 27, "unit": "%"}, {"measurement": "growth at 100 µM", "setting": "SK-MEL-2", "result": -8, "unit": "%"}, {"measurement": "growth at 0.1 µM", "setting": "IGROV-1 [1]", "result": 54, "unit": "%"}, {"measurement": "growth at 10 µM", "setting": "OVCAR-5 [2]", "result": 39, "unit": "%"}, {"measurement": "growth at 1 µM", "setting": "CCRF-CEM", "result": 24, "unit": "%"}, {"measurement": "growth at 100 µM", "setting": "HT-29", "result": -36, "unit": "%"}, {"measurement": "growth at 10 µM", "setting": "EKVX", "result": 32, "unit": "%"}, {"measurement": "growth at 0.01 µM", "setting": "HCC 2998", "result": 97, "unit": "%"}, {"measurement": "growth at 10 µM", "setting": "A498", "result": -13, "unit": "%"}, {"measurement": "growth at 100 µM", "setting": "DU-145", "result": 7, "unit": "%"}, {"measurement": "growth at 0.01 µM", "setting": "CAKI-1", "result": 90, "unit": "%"}, {"measurement": "growth at 0.1 µM", "setting": "MDA-MB-231", "result": 72, "unit": "%"}, {"measurement": "growth at 0.01 µM", "setting": "RXF 393", "result": 103, "unit": "%"}, {"measurement": "growth at 0.01 µM", "setting": "U-251", "result": 99, "unit": "%"}, {"measurement": "growth at 100 µM", "setting": "SF-539", "result": -15, "unit": "%"}, {"measurement": "growth at 100 µM", "setting": "SF-295", "result": -35, "unit": "%"}, {"measurement": "growth at 1 µM", "setting": "KM12", "result": 20, "unit": "%"}, {"measurement": "growth at 0.1 µM", "setting": "NCI-H522", "result": -12, "unit": "%"}, {"measurement": "growth at 100 µM", "setting": "K562", "result": 4, "unit": "%"}, {"measurement": "EC", "setting": "Paracentrotus lividus", "result": 0.01, "unit": "µM"}, {"measurement": "GI50", "setting": "786-0; read-out: GI50", "result": 0.174, "unit": "µM"}, {"measurement": "LC50", "setting": "786-0; read-out: LC50", "result": "> 100", "unit": "µM"}, {"measurement": "TGI", "setting": "786-0; read-out: TGI", "result": 38.6, "unit": "µM"}, {"measurement": "GI50", "setting": "786-0; read-out: pGI50 (converted)", "result": 0.174, "unit": "µM"}, {"measurement": "LC50", "setting": "786-0; read-out: pLC50 (converted)", "result": "> 100", "unit": "µM"}, {"measurement": "TGI", "setting": "786-0; read-out: pTGI (converted)", "result": 38.9, "unit": "µM"}, {"measurement": "growth at 100 µM", "setting": "OVCAR-5 [3]", "result": 21, "unit": "%"}, {"measurement": "growth at 0.01 µM", "setting": "SK-OV-3", "result": 87, "unit": "%"}, {"measurement": "growth at 0.01 µM", "setting": "SNB-75", "result": 74, "unit": "%"}, {"measurement": "growth at 1 µM", "setting": "TK-10", "result": 21, "unit": "%"}, {"measurement": "growth at 10 µM", "setting": "IGROV-1 [4]", "result": 25, "unit": "%"}, {"measurement": "growth at 1 µM", "setting": "HOP-62", "result": 39, "unit": "%"}]}]}
